Laboratory results: ChEMBL document CHEMBL1131461 (J Med Chem, 1998)
Where a chain is given by its changes, count along the chain named.

Tests used:
[1] = target: T1, Muscarinic acetylcholine receptor M1 (Rattus norvegicus, UniProt P08482); assay: Binding affinity for muscarinic acetylcholine receptor M1 using [3H]pirenzepine (Pz) radioligand in rat hippocampus membranes.; format: cell membranes
T1 sequence (P08482 whole entry): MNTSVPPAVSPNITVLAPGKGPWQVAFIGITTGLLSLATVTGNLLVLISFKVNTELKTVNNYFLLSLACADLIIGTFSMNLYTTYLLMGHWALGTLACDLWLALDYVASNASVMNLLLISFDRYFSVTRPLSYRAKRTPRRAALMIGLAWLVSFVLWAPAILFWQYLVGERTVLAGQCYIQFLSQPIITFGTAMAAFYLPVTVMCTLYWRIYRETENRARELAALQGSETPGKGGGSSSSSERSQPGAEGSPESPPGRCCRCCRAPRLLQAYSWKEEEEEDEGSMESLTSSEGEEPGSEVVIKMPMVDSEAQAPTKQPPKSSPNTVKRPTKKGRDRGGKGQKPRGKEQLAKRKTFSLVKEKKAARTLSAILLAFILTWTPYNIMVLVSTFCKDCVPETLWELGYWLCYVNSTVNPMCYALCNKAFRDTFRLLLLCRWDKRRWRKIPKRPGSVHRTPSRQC

Mus musculus [2] = assay: Compound at an intraperitoneal dose of 10 mg/Kg was tested for salivation in mice expressed as score; format: functional
How it was run: (§1)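 Male Cr1:CF1RBR mice, 20–30 g, in groups of five. Compound dissolved in distilled water, given ip at 10 mg/kg. Salivation and tremor scored 30 min after dosing on a 0–2 scale (0 = no effect, 1 = moderate, 2 = marked).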

[3] = target: T1, Muscarinic acetylcholine receptor M1; assay: Binding affinity for muscarinic acetylcholine receptor M1 using [3H]oxotremorine-M (Oxo-M) radioligand in rat hippocampus membranes; format: cell membranes, Membrane
Mus musculus [4] = assay: Intraperitoneal dose of 10 mg/Kg was tested for salivation in mice expressed as score.; format: functional; how it was run: as §1
Mus musculus [5] = assay: Compound at an intraperitoneal dose of 10 mg/Kg was tested for salivation in mice expressed as score; 1=Moderate salivation or tremor; format: functional; how it was run: as §1
[6] = target: T2, Muscarinic acetylcholine receptor M1 (Homo sapiens, UniProt P11229); assay: Effective concentration required for stimulation of phosphoinositol (PI) hydrolysis in the A9 L cell line transfected with the Muscarinic acetylcholine receptor M1.; format: functional, cell-based, A9L
T2 sequence (P11229 whole entry): T1 sequence (P08482 whole entry) with V5A, S254T, S309P, K320R, G337A, V413I

Mus musculus [7] = assay: Compound at an intraperitoneal dose of 10 mg/Kg was tested for salivation in mice expressed as score; 2=Marked salivation or tremor; format: functional; how it was run: as §1

Compound	IC50 [1] [nM]	Score (Mus musculus [2])	IC50 [3] [nM]	Score (Mus musculus [4])	Score (Mus musculus [5])	EC50 [6] [nM]	Score (Mus musculus [7])
CSc1nsnc1OC1CN2CCC1CC2 (configuration not stated)	42.5	0.4	17.5	–	–	–	–
CCCOc1nsnc1OC1CN2CCC1CC2 (configuration not stated)	44.5	–	12.5	0	–	–	–
CCCCCCSc1nsnc1OC1CN2CCC1CC2 (configuration not stated)	28.4	–	7.6	–	1	225	–
CCCCCCOc1nsnc1OC1CN2CCC1CC2 (configuration not stated)	42	0.2	11.7	–	–	259	–
c1nsnc1OC1CN2CCC1CC2 (configuration not stated)	833	–	537	0	–	–	–
Clc1nsnc1OC1CN2CCC1CC2 (configuration not stated)	63.5	–	98.5	0	–	–	–
CCCCOc1nsnc1OCC[N+](C)(C)C	41	–	36	0	–	–	–
CCSCc1nsnc1OC1CN2CCC1CC2 (configuration not stated)	79	–	66.5	0	–	–	–
CCCCOc1nsnc1OC1CCNC1 (configuration not stated)	361	–	158	0	–	4870	–
CCCCOc1nsnc1OCCN(C)C	68.5	–	67.5	0	–	–	–
CCSc1nsnc1OC1CN2CCC1CC2 (configuration not stated)	20	–	6.5	0	–	–	–
CSCCc1nsnc1OC1CN2CCC1CC2 (configuration not stated)	66	–	58.7	0	–	–	–
CCCCCOc1nsnc1OC1CN2CCC1CC2 (configuration not stated)	47.7	–	12.7	0	–	165	–
CCCCOc1nsnc1OC1CCN(C)C1 (configuration not stated)	44	–	42	0	–	–	–
CCCSc1nsnc1OC1CN2CCC1CC2 (configuration not stated)	21	0.8	2.9	–	–	431	–
CCOc1nsnc1OC1CN2CCC1CC2 (configuration not stated)	65.5	–	20	0	–	–	–
CCCCOc1nsnc1OC1CNC1	–	–	105	0	–	6200	–
CCCCOc1nccnc1OC1CN2CCC1CC2 (configuration not stated)	22.3	–	38.2	0	–	–	–

Compound	IC50 [1] [nM]	Score (Mus musculus [2])	IC50 [3] [nM]	Score (Mus musculus [4])	Score (Mus musculus [5])	EC50 [6] [nM]	Score (Mus musculus [7])
CCCCOc1nonc1OC1CN2CCC1CC2 (configuration not stated)	91	–	252	0	–	–	–
CCCCOc1nsnc1OC1CN2CCC1CC2 (configuration not stated)	42.3	0.4	10.7	–	–	102	–
CCCSc1nsnc1OC12CCCN(CC1)C2 (configuration not stated)	6.8	–	5.2	0	–	–	–
COc1nsnc1OC1CN2CCC1CC2 (configuration not stated)	155	–	201	0	–	–	–
CCCCSc1nsnc1OC1CN2CCC1CC2 (configuration not stated)	5	–	2.5	–	1	22.3	–
CCCCCSc1nsnc1OC1CN2CCC1CC2 (stereo in doubt; 18e)	9	0.6	4.4	–	–	433	–
CCCCCSc1nsnc1OC1CN2CCC1CC2 (stereo in doubt; 18f)	3.7	–	6.4	0	–	–	–
CCCCCSc1nsnc1OC1CN2CCC1CC2 (stereo in doubt; 18g)	2.7	1.2	1.4	–	–	136	–
CCCSc1nsnc1OC1CN2CCC1C2 (stereo in doubt; 26)	4.4	–	0.76	–	–	1.9	2
CCCSc1nsnc1O[C@@H]1CC2CCN(C2)C1 (stereo in doubt; 27)	7	0.2	2.8	–	–	–	–
CCCSc1nsnc1OC1CN2CCCC1C2 (stereo in doubt; 28)	0.55	–	0.38	–	–	1	2
CCCSc1nsnc1OC1CN2CCC1C2 (stereo in doubt; 32)	66.7	1.8	5.5	–	–	162	–
CCCSc1nsnc1O[C@@H]1CC2CCN(C2)C1 (stereo in doubt; 33)	20	–	15	0	–	–	–
CCCSc1nsnc1OC1CN2CCCC1C2 (stereo in doubt; 34)	33	–	179	0	–	–	–
CCCSc1nsnc1C1CN2CCC1C2 (stereo in doubt; 40)	–	–	5.8	–	–	–	–
CCCSc1nsnc1C1CN2CCC1C2 (stereo in doubt; 41)	–	–	0.6	–	–	–	–
CC(=O)OC1CN2CCC1CC2 (configuration not stated) [ACECLIDINE]	–	–	–	–	–	–	2
CCCCCCOc1nsnc1C1=CCCN(C)C1 [XANOMELINE]	–	–	–	0	–	–	–
